MEKK2mut PB1 HTS: signal of MEK5 binding to mutant human MEKK2 PB1 domain; bead flow cytometry, Alexa488-MEK5 binding to MEKK2 mutant; 290,000 tested, 0.35% active; percent response, % at 10 µM; in the data active means percent response above about 24%, passing the limit was not always enough
UCH37 inh: inhibitors of human deubiquitinating enzyme UCH37; purified proteasome/UCH37, Ub-AMC cleavage fluorescence; inhibition, % (test concentration not listed); 330,000 tested, 0.33% active; AID 588478;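 active means mean inhibition over replicate wells above about 20%, limit read from the data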;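 further: 0% = compound-free wells with enzyme and 100% = wells lacking proteasome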
Target sequence (Q9Y5K5 whole entry, looked up): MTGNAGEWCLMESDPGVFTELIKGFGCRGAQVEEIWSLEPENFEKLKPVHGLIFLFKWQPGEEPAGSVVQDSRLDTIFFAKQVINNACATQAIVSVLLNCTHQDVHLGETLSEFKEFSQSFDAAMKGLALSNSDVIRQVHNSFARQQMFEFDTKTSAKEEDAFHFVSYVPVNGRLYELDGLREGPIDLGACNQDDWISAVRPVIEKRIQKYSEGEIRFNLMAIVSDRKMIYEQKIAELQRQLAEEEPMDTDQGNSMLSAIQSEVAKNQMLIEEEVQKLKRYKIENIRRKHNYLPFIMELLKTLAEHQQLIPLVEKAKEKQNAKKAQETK
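Material: Human UCH37 enzyme supplied as purified proteasome complex | Schedule: 30 min compound-proteasome preincubation then 25 min substrate reaction, room temperature | Detection: AMC fluorescence from Ub-AMC cleavage, excitation 355 nm, emission 460 nm | Benchmarks: Wells without proteasome as full block, compound-free enzyme plus substrate as uninhibited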
T cell modulator: T cell immune modulation candidate; 2C CD8+ T cell-vesicle binding, flow cytometry; stronger effect = lower value; response (vesicle binding), % at 7 µM; 330,000 tested, 0.068% active; AID 2052;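 active means response, share of CD8 T cells binding vesicles, and their 90th percentile fluorescence all below set limits, cut at about 80% in these data, passing the limit was not always enough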;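 further: values below 100% mean blocked vesicle binding to the CD8+ T cells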
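Assay system – 2C mouse CD8+ T cells · Also added – QL9-loaded Drosophila micro-vesicles · Timing – Cell–vesicle co-incubation 1.5 h at 37 °C, staining 20 min on ice · Signal – flow cytometry of vesicle-bound cells · Measure – percent CD8+ FL2 mean versus row control · Controls – Peptide-free naked vesicles (low) and QL9 vesicles with 0.7% DMSO vehicle (high)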
Rce1 inh: inhibitors of yeast Ras-converting enzyme; yeast membranes, quenched prenylated peptide cleavage fluorescence; calls only; 290,000 tested, 0.27% active; AID 2563; Q03530;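 active means fall in fluorescence gain of 50% or more versus controls, with final raw signal at or below 3038400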;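 further: plate controls were neutral control wells for no effect and wells lacking membranes for full effect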
Target sequence (Q03530 whole entry, looked up): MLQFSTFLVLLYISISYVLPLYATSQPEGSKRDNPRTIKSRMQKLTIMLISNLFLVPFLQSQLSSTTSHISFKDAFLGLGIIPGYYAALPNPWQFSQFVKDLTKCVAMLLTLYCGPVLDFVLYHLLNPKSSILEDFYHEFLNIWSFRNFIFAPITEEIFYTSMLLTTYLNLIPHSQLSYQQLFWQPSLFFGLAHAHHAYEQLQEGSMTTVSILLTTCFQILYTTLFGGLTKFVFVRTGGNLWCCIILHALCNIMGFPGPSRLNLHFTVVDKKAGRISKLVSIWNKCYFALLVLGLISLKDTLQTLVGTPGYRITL
MEKK2 WT-MEK5: raises or lowers MEK5 binding to wildtype human MEKK2 PB1 domain; Q9Y2U5; bead flow cytometry, Alexa488-MEK5 binding to MEKK2 WT; actives lie on both sides; binding response (% of control), % at 10 µM; 290,000 tested, 1.1% active; in the data active means binding response below about 67% or above about 130%
MEKK3 PB1 HTS: modulators (inhibitors or enhancers) of MEK5 binding to human MEKK3 PB1 domain. binding response (% of control), % at 10 µM. 290,000 tested, 1.4% active. Q99759. AID 1529. bead-based flow cytometry, Alexa488-MEK5 binding to MEKK3; actives lie on both sides; 0 = blocked by unlabeled MEK5, 100 = vehicle;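 active means binding response more than 3 SD above or below the average of its plate-row segment, actives on both sides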;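 further: Alexa488 bead fluorescence after subtracting the streptavidin-only scavenger bead signal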
MEKK2wt confirm: raises or lowers MEK5 binding to wildtype human MEKK2, retest; shares compounds with MEKK3 PB1 HTS; bead flow cytometry, Alexa488-MEK5 binding to MEKK2 WT; actives lie on both sides; binding response (% of control), % at 10 µM; 5,900 tested, 2.4% active; AID 1892; in the data active means binding response below about 16% or above about 210%; inactive means in between
MEKK2mut-MEK5: signal of MEK5 binding to mutant human MEKK2, retest. shares compounds with MEKK3 PB1 HTS. bead flow cytometry, Alexa488-MEK5 binding to MEKK2 mutant. percent response, % at 10 µM. 5,900 tested, 2% active. AID 1893; in the data active means percent response mostly above about 71%, no sharp cut-off; inactive means mostly below about 38%;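 further: higher means compound restores mutant binding toward wildtype level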
MEKK3-MEK5 inh: MEKK3-MEK5 PB1 inhibition, single concentration confirmation; AID 1894; shares compounds with MEKK3 PB1 HTS; 5,900 tested, 1.8% active; bead flow cytometry, Alexa488-MEK5 binding to MEKK3; stronger effect = lower value; binding response (% of control), % at 10 µM;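 active means binding response below 72% of control, or above a set upper limit, though filed actives all read lower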;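 further: 100% = DMSO only wells and 0% = binding blocked by excess unlabeled MEK5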
* hit, by the source's call; i = inactive; · = no result given; [ ] = another dose, or the depositor's remark. Compounds with a hit are over-represented: about 2.5% of the library has one in this group of screens.

SMILES | MEKK2mut PB1 HTS | UCH37 inh | T cell modulator | Rce1 inh | MEKK2 WT-MEK5 | MEKK3 PB1 HTS | MEKK2wt confirm | MEKK2mut-MEK5 | MEKK3-MEK5 inh
Cc1nn(-c2ccccc2)c(Cl)c1CN(C(=O)CCl)c1ccc(Cl)cc1 | 3 | 5 | 255 | i | 112 | 145* | 100 | -2 | 103
Cc1cccc(NC(=O)CSc2nc(C)c(Cc3ccccc3)c(=O)[nH]2)c1 | · | 2 | 249 | i | · | · | · | · | ·
CCOC(=O)c1c(CN(C)C)n(-c2ccccc2)c2cc(Br)c(OC)cc12 | 1 | 3 | 171 | i | 112 | 119 | · | · | ·
O=C(O)CCN1C(=O)C2C3CC(C2C1=O)C1C(c2ccccc2)c2sc(=O)n(-c4ccccc4)c2SC31 (stereo not drawn) | 0 | 2 | 383 | i | 112 | 129* | 99 | 3 | 99
c1ccc2c(NCCc3c[nH]c4ccccc34)c3ccccc3nc2c1 | 48* | · | 104 | i | 220* | 112 | 176 | 46 | 106
COc1c(/C=N/NC(=O)c2ccccc2O)c(CCN(C)C(C)=O)cc2c1OCO2 | -1 | · | 255 | i | 100 | 134* | 105 | 7 | 98
Cc1[nH]c2ccccc2c1C(Nc1nccs1)c1ccncc1 (stereo not drawn) | 0 | 3 | 273 | i | 105 | 138* | 103 | 0 | 102
CC(C)n1cc(CN2CCN(C)C(CCO)C2)c2ccccc21 (stereo not drawn) | 24* | 2 | 205 | i | 112 | 110 | 104 | 3 | 105
CCCN1CCN(CCCNC(=O)CCn2nc(-c3ccccc3)ccc2=O)CC1 | -19 | 5 | 127 | i | 82 | 79 | · | · | ·
CCCNC(=S)NC1CC2CCC(C1)N2Cc1ccccc1 (stereo not drawn) | -11 | 1 | 708 | i | 88 | 82*[inhibitor] | 101 | 1 | 98
O=C(NC1CCCCC1)c1cccnc1Sc1ccccc1Cl | 0 | 5 | 169 | i | 96 | 98 | · | · | ·
COc1cccc(C=NNC(=O)Cn2cnc3c2c(=O)n(C)c(=O)n3C)c1OC | · | -6 | · | · | · | · | · | · | ·
COc1ccc(-[n+]2c(C)cc(/C=C3\Sc4ccccc4N3C)cc2C)cc1 | -5 | 24* | i | i | 29*[inhibitor] | 71*[inhibitor] | 61 | -22 | 88
COc1cccc2[nH]c3c(N4CCc5ccccc5C4)ncnc3c12 | 26 | -34 | 822 | i | 147* | 103 | 152 | 26 | 108
CCOc1ccc(C(CCC(=O)O)=NNC(=S)NC(C)C)cc1 | · | 3 | · | · | · | · | · | · | ·
Cc1ccc(C=NNC(=O)CNC(=O)c2ccc(S(=O)(=O)N3CCCC3)cc2)o1 | · | 5 | · | · | · | · | · | · | ·
Cc1ccc2c(C)nc(SC(C(=O)c3ccccc3)c3ccccc3)nc2c1 (stereo not drawn) | -3 | 5 | 458 | i | 88 | 88 | · | · | ·
COc1ccc(-c2noc(CCC(=O)Nc3ccc(C)c(C)c3)n2)cc1 | -22 | 4 | 411 | i | -7.0*[inhibitor] | 0.0*[inhibitor] | 106 | 1 | 100
CCCc1nc2ccccc2c(=O)n1N=Cc1ccccc1O | · | -1 | · | · | · | · | · | · | ·
Cc1ccc2oc(N=C(N)NC(=O)C3CC3)nc2c1 | · | 3 | · | · | · | · | · | · | ·
c1ccc(-c2cc(-c3nnc4n3N=C(c3ccc5ccccc5c3)CS4)[nH]n2)cc1 | -1 | 9 | 237 | i | 71*[inhibitor] | 107 | 75 | -17 | 98
CCOc1ncccc1C(=O)N=C1SCCN1C(=O)c1cccnc1OCC | 7 | 1 | 370 | i | 140 | 158* | 103 | 0 | 108
Clc1cncc(Cl)c1NN=Cc1ccncc1 | · | 8 | · | · | · | · | · | · | ·
CCOC(=O)N1CCN(C(=O)CSCC(=O)Nc2nc(-c3ccc(-c4ccccc4)cc3)cs2)CC1 | 0 | 1 | 277 | i | 94 | 101 | · | · | ·
Cc1csc(-c2cnn(-c3ccccc3)c2NC(=O)c2ccccc2)n1 | -21 | 4 | 235 | i | 1.0*[inhibitor] | 1.0*[inhibitor] | 103 | 2 | 105
SMILES | MEKK2mut PB1 HTS | UCH37 inh | T cell modulator | Rce1 inh | MEKK2 WT-MEK5 | MEKK3 PB1 HTS | MEKK2wt confirm | MEKK2mut-MEK5 | MEKK3-MEK5 inh
COc1ccc(CNC(=O)CC(C)=NNC(=O)COc2cccc(C)c2)cc1 | · | 3 | · | · | · | · | · | · | ·
CC(=NNC(=O)CNC(=O)c1cccnc1)c1cccc([N+](=O)[O-])c1 | · | 4 | · | · | · | · | · | · | ·
COc1cc(OC)c(OC)cc1C=NNC(=O)c1cc(-c2cccn2C)n[nH]1 | · | -17 | · | · | · | · | · | · | ·
COc1cc(OC)c2c(-c3ccccc3)cc(=O)oc2c1C(CCN1CCCCC1)c1ccc2c(c1)OCO2 (stereo not drawn) | 28* | -2 | · | i | 177* | 94 | 147 | 47 | 104
Cc1nc2c(-c3ccc(F)cc3)c(C)nn2c(C)c1CCC(=O)Nc1ccccc1F | -13 | -18 | 337 | i | 48 | 45*[inhibitor] | 94 | -7 | 99
CN1CCN(Cc2c(C(=O)NN=Cc3cccc(Br)c3)nnn2-c2nonc2N)CC1 | · | 3 | · | · | · | · | · | · | ·
CCOC(=O)c1sc(NC(=O)Nc2ccc(Cl)cc2)cc1C | 10 | · | 107 | i | 138* | 115 | -2.0*[inhibitor] | 15 | 95
Cc1ccc([N+](=O)[O-])cc1-c1ccc(C=NNC(=O)CN2CCOCC2)o1 | · | 14 | · | · | · | · | · | · | ·

Screening results: PubChem, several laboratories
